This is an account of results in ChEMBL document CHEMBL1177874, “Synthesis and in vitro anticancer screening of some novel 4-[2-amino-3-cyano-4-substituted-5,6,7,8-tetrahydroquinolin-1-(4H)-yl]benzenesulfonamides” (Eur J Med Chem, 2010).

The nature of the first assay: Cytotoxicity against mouse EAC cells assessed as non-viable cells at 100 ug/ml after 2 hrs by trypan blue exclusion assay. It is filed as functional, Ehrlich.
Details: not given
In outline: (§1)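 EAC cells drawn aseptically by needle aspiration of ascitic fluid from previously inoculated mice; suspension at 2.5 × 10^6 cells per ml. Test agents dissolved in DMSO (1 ml) at 100, 50, 25 and 10 µg, then diluted into the cell suspension. Incubation 2 h at 37 °C. Non-viable cell percentage counted by trypan blue exclusion. IC50 taken from the survival ratio versus concentration curve.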
Take `COc1cc(OC)c(C2C(C#N)=C(N)N(c3ccc(S(N)(=O)=O)cc3)C3=C2CCCC3)cc1OC` (stereo not given): the Activity is listed as 100%.

`N#CC1=C(N)N(c2ccc(S(N)(=O)=O)cc2)C2=C(CCCC2)C1c1ccc(Cl)cc1Cl` (stereo not given): the Activity is on record as 70%.

For the compound `N#CC1=C(N)N(c2ccc(S(N)(=O)=O)cc2)C2=C(CCCC2)C1c1ccc([N+](=O)[O-])cc1` (stereo not given), the Activity amounted to 20%.

As for `N#CC1=C(N)N(c2ccc(S(N)(=O)=O)cc2)C2=C(CCCC2)C1c1cccs1` (stereo not given), the Activity is 20%.

Turning to `Cc1ccc(C2C(C#N)=C(N)N(c3ccc(S(N)(=O)=O)cc3)C3=C2CCCC3)cc1` (stereo not given), the Activity came out at 90%.

Consider `Cc1ccc(C2C(C#N)=C(N)N(c3ccc(S(N)(=O)=O)cc3)C3=C2CCCC3)o1` (stereo not given), for which the Activity is listed as 30%.

As for `N#CC1=C(N)N(c2ccc(S(N)(=O)=O)cc2)C2=C(CCCC2)C1c1ccc(O)cc1` (stereo not given), the Activity turned out to be 100%.

In the case of `COc1ccc2ccccc2c1C1C(C#N)=C(N)N(c2ccc(S(N)(=O)=O)cc2)C2=C1CCCC2` (stereo not given), the Activity was 50%.

Turning to `COc1ccccc1C1C(C#N)=C(N)N(c2ccc(S(N)(=O)=O)cc2)C2=C1CCCC2` (stereo not given), the Activity is 100%.

Turning to `N#CC1=C(N)N(c2ccc(S(N)(=O)=O)cc2)C2=C(CCCC2)C1c1c(O)ccc2ccccc12` (stereo not given), the Activity is given as 50%.

On to `N#CC1=C(N)N(c2ccc(S(N)(=O)=O)cc2)C2=C(CCCC2)C1c1ccc(Cl)c(Cl)c1` (stereo not given), for which the Activity is recorded as 50%.

The nature of another assay: Cytotoxicity against mouse EAC cells after 2 hrs by trypan blue exclusion assay. It is filed as functional, cell-based. To be noted: Ehrlich. In outline:
as §1
By IC50 is commonly meant the concentration at which inhibition is half-maximal. Low values mean inhibition by little substance, high ones a need for much substance. Compound `COc1cc(OC)c(C2C(C#N)=C(N)N(c3ccc(S(N)(=O)=O)cc3)C3=C2CCCC3)cc1OC` (stereo not given) returned an IC50 of 101 µM.

Turning to `N#CC1=C(N)N(c2ccc(S(N)(=O)=O)cc2)C2=C(CCCC2)C1c1ccc(Cl)cc1Cl` (stereo not given), the IC50 stood at 105 µM.

The compound `N#CC1=C(N)N(c2ccc(S(N)(=O)=O)cc2)C2=C(CCCC2)C1c1ccc([N+](=O)[O-])cc1` (stereo not given) displayed an IC50 of more than 100 µg/mL.

On to `N#CC1=C(N)N(c2ccc(S(N)(=O)=O)cc2)C2=C(CCCC2)C1c1cccs1` (stereo not given), for which the IC50 is more than 100 µg/mL.

`Cc1ccc(C2C(C#N)=C(N)N(c3ccc(S(N)(=O)=O)cc3)C3=C2CCCC3)cc1` (stereo not given) showed a half-inhibitory concentration (IC50) of 85.7 µM.

Take `Cc1ccc(C2C(C#N)=C(N)N(c3ccc(S(N)(=O)=O)cc3)C3=C2CCCC3)o1` (stereo not given): the IC50 was more than 100 µg/mL.

Consider `N#CC1=C(N)N(c2ccc(S(N)(=O)=O)cc2)C2=C(CCCC2)C1c1ccc(O)cc1` (stereo not given), for which the half-maximal inhibitory concentration (IC50) was found to be 82.9 µM.

For `COc1ccc2ccccc2c1C1C(C#N)=C(N)N(c2ccc(S(N)(=O)=O)cc2)C2=C1CCCC2` (stereo not given), 100 µg/mL corresponded to half-maximal inhibition (IC50).

On to `COc1ccccc1C1C(C#N)=C(N)N(c2ccc(S(N)(=O)=O)cc2)C2=C1CCCC2` (stereo not given), for which the IC50 was found to be 115 µM.

`N#CC1=C(N)N(c2ccc(S(N)(=O)=O)cc2)C2=C(CCCC2)C1c1c(O)ccc2ccccc12` (stereo not given): the midpoint of inhibition, the IC50, lay at 100 µg/mL.

`N#CC1=C(N)N(c2ccc(S(N)(=O)=O)cc2)C2=C(CCCC2)C1c1ccc(Cl)c(Cl)c1` (stereo not given) gave an IC50 of 100 µg/mL.

The next assay in a line: Cytotoxicity against mouse EAC cells assessed as non-viable cells at 10 ug/ml after 2 hrs by trypan blue exclusion assay.
Details: not given
In kind it is functional, Ehrlich. In outline: as §1
As to `COc1cc(OC)c(C2C(C#N)=C(N)N(c3ccc(S(N)(=O)=O)cc3)C3=C2CCCC3)cc1OC` (stereo not given), the Activity is recorded as 0%.

For the compound `N#CC1=C(N)N(c2ccc(S(N)(=O)=O)cc2)C2=C(CCCC2)C1c1ccc(Cl)cc1Cl` (stereo not given), the Activity is reported as 0%.

On to `N#CC1=C(N)N(c2ccc(S(N)(=O)=O)cc2)C2=C(CCCC2)C1c1ccc([N+](=O)[O-])cc1` (stereo not given), for which the Activity came out at 0%.

On to `N#CC1=C(N)N(c2ccc(S(N)(=O)=O)cc2)C2=C(CCCC2)C1c1cccs1` (stereo not given), for which the Activity came out at 0%.

As to `Cc1ccc(C2C(C#N)=C(N)N(c3ccc(S(N)(=O)=O)cc3)C3=C2CCCC3)cc1` (stereo not given), the Activity is 20%.

Regarding `Cc1ccc(C2C(C#N)=C(N)N(c3ccc(S(N)(=O)=O)cc3)C3=C2CCCC3)o1` (stereo not given), the Activity is reported as 0%.

Take `N#CC1=C(N)N(c2ccc(S(N)(=O)=O)cc2)C2=C(CCCC2)C1c1ccc(O)cc1` (stereo not given): the Activity worked out at 20%.

As to `COc1ccc2ccccc2c1C1C(C#N)=C(N)N(c2ccc(S(N)(=O)=O)cc2)C2=C1CCCC2` (stereo not given), the Activity stood at 5%.

Consider `COc1ccccc1C1C(C#N)=C(N)N(c2ccc(S(N)(=O)=O)cc2)C2=C1CCCC2` (stereo not given), for which the Activity is listed as 30%.

For `N#CC1=C(N)N(c2ccc(S(N)(=O)=O)cc2)C2=C(CCCC2)C1c1c(O)ccc2ccccc12` (stereo not given), the Activity was determined as 10%.

Consider `N#CC1=C(N)N(c2ccc(S(N)(=O)=O)cc2)C2=C(CCCC2)C1c1ccc(Cl)c(Cl)c1` (stereo not given), for which the Activity is listed as 1%.

A further assay in a line: Cytotoxicity against mouse EAC cells assessed as non-viable cells at 25 ug/ml after 2 hrs by trypan blue exclusion assay. In kind it is functional, Ehrlich.
Details: not given
In outline: as §1
As for `COc1cc(OC)c(C2C(C#N)=C(N)N(c3ccc(S(N)(=O)=O)cc3)C3=C2CCCC3)cc1OC` (stereo not given), the Activity was found to be 0%.

As to `N#CC1=C(N)N(c2ccc(S(N)(=O)=O)cc2)C2=C(CCCC2)C1c1ccc(Cl)cc1Cl` (stereo not given), the Activity is reported as 50%.

Regarding `N#CC1=C(N)N(c2ccc(S(N)(=O)=O)cc2)C2=C(CCCC2)C1c1ccc([N+](=O)[O-])cc1` (stereo not given), the Activity turned out to be 5%.

As for `N#CC1=C(N)N(c2ccc(S(N)(=O)=O)cc2)C2=C(CCCC2)C1c1cccs1` (stereo not given), the Activity turned out to be 5%.

Turning to `Cc1ccc(C2C(C#N)=C(N)N(c3ccc(S(N)(=O)=O)cc3)C3=C2CCCC3)cc1` (stereo not given), the Activity is 30%.

With `Cc1ccc(C2C(C#N)=C(N)N(c3ccc(S(N)(=O)=O)cc3)C3=C2CCCC3)o1` (stereo not given), the Activity is reported as 10%.

Take `N#CC1=C(N)N(c2ccc(S(N)(=O)=O)cc2)C2=C(CCCC2)C1c1ccc(O)cc1` (stereo not given): the Activity was found to be 42%.

As to `COc1ccc2ccccc2c1C1C(C#N)=C(N)N(c2ccc(S(N)(=O)=O)cc2)C2=C1CCCC2` (stereo not given), the Activity is 10%.

Consider `COc1ccccc1C1C(C#N)=C(N)N(c2ccc(S(N)(=O)=O)cc2)C2=C1CCCC2` (stereo not given), for which the Activity is reported as 40%.

For the compound `N#CC1=C(N)N(c2ccc(S(N)(=O)=O)cc2)C2=C(CCCC2)C1c1c(O)ccc2ccccc12` (stereo not given), the Activity stood at 5%.

Take `N#CC1=C(N)N(c2ccc(S(N)(=O)=O)cc2)C2=C(CCCC2)C1c1ccc(Cl)c(Cl)c1` (stereo not given): the Activity was 40%.

Another assay in a line: Cytotoxicity against mouse EAC cells assessed as non-viable cells at 50 ug/ml after 2 hrs by trypan blue exclusion assay. In kind it is functional, Ehrlich.
Details: not given
The gist of the method:
as §1
In the case of `COc1cc(OC)c(C2C(C#N)=C(N)N(c3ccc(S(N)(=O)=O)cc3)C3=C2CCCC3)cc1OC` (stereo not given), the Activity amounted to 50%.

With `N#CC1=C(N)N(c2ccc(S(N)(=O)=O)cc2)C2=C(CCCC2)C1c1ccc(Cl)cc1Cl` (stereo not given), the Activity is on record as 50%.

Turning to `N#CC1=C(N)N(c2ccc(S(N)(=O)=O)cc2)C2=C(CCCC2)C1c1ccc([N+](=O)[O-])cc1` (stereo not given), the Activity was 10%.

Consider `N#CC1=C(N)N(c2ccc(S(N)(=O)=O)cc2)C2=C(CCCC2)C1c1cccs1` (stereo not given), for which the Activity was found to be 10%.

As for `Cc1ccc(C2C(C#N)=C(N)N(c3ccc(S(N)(=O)=O)cc3)C3=C2CCCC3)cc1` (stereo not given), the Activity was 80%.

Turning to `Cc1ccc(C2C(C#N)=C(N)N(c3ccc(S(N)(=O)=O)cc3)C3=C2CCCC3)o1` (stereo not given), the Activity turned out to be 10%.

Regarding `N#CC1=C(N)N(c2ccc(S(N)(=O)=O)cc2)C2=C(CCCC2)C1c1ccc(O)cc1` (stereo not given), the Activity is recorded as 60%.

For the compound `COc1ccc2ccccc2c1C1C(C#N)=C(N)N(c2ccc(S(N)(=O)=O)cc2)C2=C1CCCC2` (stereo not given), the Activity is reported as 10%.

`COc1ccccc1C1C(C#N)=C(N)N(c2ccc(S(N)(=O)=O)cc2)C2=C1CCCC2` (stereo not given): the Activity is listed as 50%.

For the compound `N#CC1=C(N)N(c2ccc(S(N)(=O)=O)cc2)C2=C(CCCC2)C1c1c(O)ccc2ccccc12` (stereo not given), the Activity is on record as 20%.

Turning to `N#CC1=C(N)N(c2ccc(S(N)(=O)=O)cc2)C2=C(CCCC2)C1c1ccc(Cl)c(Cl)c1` (stereo not given), the Activity turned out to be 50%.
